Activity calls are given as the source filed them. No cut-off for these calls is given here.
What was measured:
[1] = tested on: IMR-32; assay: Growth inhibition of human IMR32 cells at 10 uM by sulforhodamine B assay; type: functional; settings: read-out: GI
Method in brief: (§1)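 Single-dose 10 µM screen by sulforhodamine B assay, reported as percent inhibition of cell proliferation. Cells grown in medium with 10% heat-inactivated FBS at 37 °C, 5% CO2, and treated at about 70% confluence or in log phase. Compounds dissolved in DMSO; controls received vehicle (<0.5% v/v).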

[2] = tested on: SK-N-SH; assay: Growth inhibition of human SK-N-SH cells at 10 uM by sulforhodamine B assay; type: functional; settings: read-out: GI; method in brief: as §1
[3] = tested on: SiHa; assay: Growth inhibition of human SiHa cells at 10 uM by sulforhodamine B assay; type: functional; settings: read-out: GI; method in brief: as §1
[4] = tested on: HCT-15; assay: Growth inhibition of human HCT15 cells at 10 uM by sulforhodamine B assay; type: functional; settings: read-out: GI; method in brief: as §1
[5] = tested on: A549; assay: Growth inhibition of human A549 cells at 10 uM by sulforhodamine B assay; type: functional; settings: read-out: GI; method in brief: as §1
[6] = tested on: HEp-2; assay: Growth inhibition of human Hep2 cells at 10 uM by sulforhodamine B assay; type: functional; settings: read-out: GI; method in brief: as §1
[7] = tested on: HL-60; assay: Growth inhibition of human HL60 cells after 48 hrs by MTT assay; type: functional, cell-based; settings: HL-60, 48 h
[8] = tested on: SiHa; assay: Growth inhibition of human SiHa cells after 48 hrs by MTT assay; type: functional, cell-based
[9] = tested on: CV-1; assay: Growth inhibition of african green monkey CV1 cells after 48 hrs by MTT assay; type: cell-based; settings: Chlorocebus aethiops, CV-1, 48 h
[10] = Therapeutic ratio of IC50 for african green monkey CV1 cells to IC50 for human HL60 cells; type: ADME, cell-based, HL-60; settings: CV1 cells and HL60 cells, read-out: Ratio IC50
[11] = tested on: HL-60; assay: Induction of apoptosis in human HL60 cells assessed as early apoptotic cells at 1 uM after 24 hrs using Annexin V-FITC and propidium iodide staining by flow cytometry relative to control; type: functional
Method in brief: (§2)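 HL-60 cells (1 x 10^5 per 1.5 mL) treated 24 h, washed twice in PBS and stained in binding buffer with annexin V-FITC and PI. Flow cytometry with FITC in FL-1 (530 nm) and PI in FL-2 (585 nm), using quadrant statistics: lower right taken as apoptotic, upper right as post-apoptotic necrotic. Representative of three independent experiments.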

[12] = tested on: HL-60; assay: Induction of apoptosis in human HL60 cells assessed as non-viable necrotic cells at 1 uM after 24 hrs using Annexin V-FITC and propidium iodide staining by flow cytometry relative to control; type: functional; method in brief: as §2
[13] = tested on: HL-60; assay: Induction of apoptosis in human HL60 cells assessed as caspase9 activation using LEHD-AMC as substrate at 1 uM after 24 hrs by fluorimetry relative to control; type: functional
Method in brief: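 HL-60 cells (2 x 10^6) treated 24 h, washed and lysed. Caspase-3, -8 and -9 activities in lysates measured fluorometrically with a commercial caspase fluorescent assay kit. Two independent experiments, each in duplicate.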

[14] = tested on: HL-60; assay: Induction of apoptosis in human HL60 cells assessed as DNA ladder formation at 10 uM after 24 hrs by agarose gel electrophoresis; type: functional, cell-based
Method in brief: (§3)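 Cells treated 24 h, then 2 x 10^6 cells lysed (Triton X-100 buffer, pH 8.0) with RNase at 37 °C for 90 min and proteinase-K at 50 °C for 1 h. DNA phenol/chloroform-extracted and ethanol-precipitated, then run on 1.8% agarose at 50 V for 1.5 h in TAE. Ladders viewed under UV.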

[15] = tested on: HeLa; assay: Induction of apoptosis in human HeLa cells assessed as DNA ladder formation at 10 uM after 24 hrs by agarose gel electrophoresis; type: functional, cell-based; method in brief: as §3
[16] = tested on: HL-60; assay: Cell cycle arrest in human HL60 cells assessed as accumulation at sub-G0 phase measuring DNA damage at 1 uM after 24 hrs using propidium iodide staining by flow cytometry (reference value: 1%); type: functional
Method in brief: (§4)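 HL-60 cells (1 x 10^5 per 1.5 mL) treated 24 h, then fixed in 70% cold ethanol at −20 °C overnight. RNase digestion (400 µg/ml) at 37 °C for 45 min, then propidium iodide (10 µg/ml) for 30 min. Flow cytometry on 10,000 events, FL2-A vs FL2-W, with doublet discrimination. Sub-G0 (hypodiploid) peak taken as apoptotic cells. Mean ± SD of three independent experiments.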

[17] = tested on: HL-60; assay: Cell cycle arrest in human HL60 cells assessed as accumulation at G1 phase at 1 uM after 24 hrs using propidium iodide staining by flow cytometry; type: functional, cell-based; method in brief: as §4
[18] = tested on: HL-60; assay: Cell cycle arrest in human HL60 cells assessed as accumulation at S phase at 1 uM after 24 hrs using propidium iodide staining by flow cytometry; type: functional, cell-based; method in brief: as §4
[19] = tested on: HL-60; assay: Induction of apoptosis in human HL60 cells assessed as increase of reactive oxygen species level at 1 uM after 24 hrs using DCFH-DA fluorescent dye based flow cytometric analysis relative to control; type: functional
Method in brief: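 HL-60 cells (1 x 10^5 per 1.5 mL) treated 24 h, then loaded with 10 µM H2DCFDA for 30 min at 37 °C. Washed twice in PBS and read in FL-1 (530 nm). Percentage of DCF-positive cells determined; mean ± SD of three experiments.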

[20] = tested on: HL-60; assay: Induction of NO production in human HL60 cells at 1 uM after 24 hrs using DAF-2DA fluorescent dye based flow cytometric analysis; type: functional, cell-based
Method in brief: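 HL-60 cells (1 x 10^5 per 1.5 mL) preloaded 30 min with 10 µM DAF-2-DA before treatment. After 24 h exposure, cells were washed and read by flow cytometry in FL-1 as NO-positive population. Mean ± SD of three independent experiments.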

[21] = tested on: HL-60; assay: Inhibition of NF-kappaB expression in human HL60 cells at 1 uM after 24 hrs by Western blotting; type: functional, cell-based
Method in brief: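 HL-60 cells treated 24 h and lysed in RIPA buffer on ice; protein measured by Bradford against a BSA standard. 50 µg resolved by SDS-PAGE and transferred to PVDF, blocked in 5% milk/TBST, then primary antibodies 1:1000 for 2 h and HRP secondary 1:1000 for 1 h. ECL detection with β-actin as loading control; bands quantified by densitometry.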

[22] = tested on: HL-60; assay: Induction of apoptosis in human HL60 cells assessed as decrease in size at 1 uM after 12 hrs by scanning electron microscopy; type: functional, cell-based
Method in brief: (§5)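 HL-60 cells at 2 x 10^5/ml in 10% FCS medium exposed to 0.5 or 1 µM for 6–48 h; DMSO vehicle controls. Cells fixed in 2.5% glutaraldehyde in 0.1 M phosphate (pH 7.2) at 4 °C for 1 h, post-fixed in 1% OsO4 and ethanol-dehydrated. Critical-point dried, gold-coated, and imaged by SEM at 40 kV.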

[23] = tested on: HL-60; assay: Induction of apoptosis in human HL60 cells assessed as smoothening of surface at 1 uM after 12 hrs by scanning electron microscopy; type: functional, cell-based; method in brief: as §5
[24] = tested on: HL-60; assay: Induction of apoptosis in human HL60 cells assessed as formation of apoptotic bodies at 1 uM after 24 hrs by scanning electron microscopy; type: functional, cell-based; method in brief: as §5
[25] = tested on: HL-60; assay: Induction of apoptosis in human HL60 cells at 0.5 uM after 48 hrs by scanning electron microscopy; type: functional, cell-based; method in brief: as §5
[26] = tested on: HL-60; assay: Induction of apoptosis in human HL60 cells assessed as nuclear fragmentation at 1 uM after 24 hrs by DAPI staining-based fluorescence microscopy; type: functional, cell-based
Method in brief: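 HL-60 or PC-3 cells treated at 1 µM for 24 h. Air-dried smears fixed in methanol at −20 °C for 20 min and stained with DAPI (1 µg/mL) for 20 min at room temperature in the dark. Mounted in 90% glycerol/PBS and examined by fluorescence microscopy for nuclear morphology.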

O=C(Nc1nc2ccc([N+](=O)[O-])cc2s1)c1cccnc1Nc1cc(F)c(F)c(F)c1
inhibition of growth at 10 µM [1]: 72% | inhibition of growth at 10 µM [2]: 49% | inhibition of growth at 10 µM [3]: 70% | inhibition of growth at 10 µM [4]: 62% | inhibition of growth at 10 µM [5]: 27% | inhibition of growth at 10 µM [6]: 0% | IC50 [7]: 0.08 µM | IC50 [8]: 36 µM | IC50 [9]: > 100 µM | selectivity ratio [10]: > 1250 | Activity [11]: 15% | Activity [12]: 47% | fold change (FC) [13]: 2 | Activity [14]: Active | Activity [15]: inactive | Activity [16]: 94% | Activity [17]: inactive | Activity [18]: inactive | Activity [19]: inactive | Activity [20]: inactive | inhibition [21]: Active | Activity [22]: Active | Activity [23]: Active | Activity [24]: Active | Activity [25]: inactive | Activity [26]: Active

From ChEMBL document CHEMBL1926589, “2-Anilinonicotinyl linked 2-aminobenzothiazoles and [1,2,4]triazolo[1,5-b] [1,2,4]benzothiadiazine conjugates as potential mitochondrial apoptotic inducers” (Bioorg Med Chem, 2011)
